Values after ≈ are worked out from the molar mass of the structure shown.
Key:
Format in all cases: functional
[1] = test system: Aspergillus fumigatus; experiment: Antifungal activity against Aspergillus fumigatus IFM 49895 after 48 hrs by broth microdilution method; settings: IFM 49895, 48 h
How it was run: (§1)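 CLSI M27-A2 (yeasts) / M38-A (moulds) broth microdilution in RPMI 1640 buffered to pH 7.0 with 0.165 M MOPS. Malassezia furfur got the same medium supplemented with glucose, bile salts, glycerol, glycerol monostearate and Tween 20. Final inoculum 0.65 × 10^3–2.5 × 10^3 CFU/ml for yeasts and 0.87 × 10^4–3.8 × 10^4 CFU/ml for filamentous fungi. Incubation at 35°C except M. racemosus and F. solani, which were held at 30°C.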

[2] = test system: Meyerozyma guilliermondii; experiment: Antifungal activity against Candida guilliermondii IFO 10279 after 48 hrs by broth microdilution method; settings: IFO 10279, 48 h; how it was run: as §1
[3] = test system: Meyerozyma guilliermondii; experiment: Antifungal activity against Candida guilliermondii clinical isolates after 48 hrs by broth microdilution method
How it was run: (§2)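 Clinical isolates from Japanese hospitals or culture collections were tested by broth microdilution in RPMI 1640-MOPS. Inoculum was 0.57 × 10^3–2.5 × 10^3 CFU/ml for yeasts and 0.4 × 10^4–3.3 × 10^4 CFU/ml for filamentous fungi. Incubation was at 35°C for about 48 h, or 72 h where footnoted. Results were summarised as MIC range, MIC50 and MIC90.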

[4] = test system: Candida albicans; experiment: Antifungal activity against Candida albicans ATCC 64124 after 47 hrs by broth microdilution method; settings: ATCC 64124, 47 h
How it was run: (§3)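 Fluconazole-resistant or susceptible-dose-dependent ATCC C. albicans strains were tested by CLSI M27-A2 broth microdilution in RPMI 1640–0.165 M MOPS, pH 7.0, with a final inoculum of 1.1–1.5 × 10^3 CFU/ml at 35°C for about 47 h. MIC was the lowest concentration with a prominent (~50%) turbidity decrease relative to growth control; amphotericin B was read at complete inhibition.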

[5] = test system: Candida albicans; experiment: Antifungal activity against Candida albicans ATCC 24433 after 48 hrs by broth microdilution method; settings: ATCC 24433, 48 h
How it was run: (§4)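 CLSI M27-A2 (yeasts) or M38-A (A. fumigatus) broth microdilution in RPMI 1640 buffered to pH 7.0 with 0.165 M MOPS. Final inocula were 0.65–2.5 × 10^3 CFU/ml for yeasts and 0.87–3.8 × 10^4 CFU/ml for filamentous fungi. Incubation was at 35°C for about 48 h (72 h for C. neoformans). MIC was the lowest concentration giving a prominent (~50%) turbidity drop versus growth control; amphotericin B required complete inhibition.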

[6] = test system: Candida albicans; experiment: Antifungal activity against Candida albicans ATCC MYA-1003 after 47 hrs by broth microdilution method; settings: ATCC MYA-1003, 47 h; how it was run: as §3
[7] = test system: Aspergillus fumigatus; experiment: Antifungal activity against Aspergillus fumigatus TIMM 0063 after 48 hrs by broth microdilution method; settings: TIMM 0063, 48 h; how it was run: as §1
[8] = test system: Cryptococcus neoformans; experiment: Antifungal activity against Cryptococcus neoformans TIMM 0354 after 72 hrs by broth microdilution method; settings: TIMM 0354, 72 h; how it was run: as §4
[9] = test system: Candida parapsilosis; experiment: Antifungal activity against Candida parapsilosis NBRC 10219 after 48 hrs by broth microdilution method; settings: Lodderomyces parapsilosis, NBRC 10219, 48 h; how it was run: as §4
[10] = test system: Trichosporon asahii; experiment: Antifungal activity against Trichosporon asahii JCM 2466 after 48 hrs by broth microdilution method; settings: JCM 2466, 48 h; how it was run: as §1
[11] = test system: Aspergillus fumigatus; experiment: Antifungal activity against Aspergillus fumigatus ATCC 16424 after 48 hrs by broth microdilution method; settings: ATCC 16424, 48 h; how it was run: as §4
[12] = test system: Malassezia furfur; experiment: Antifungal activity against Malassezia furfur NBRC 0656 after 48 hrs by broth microdilution method; settings: NBRC 0656, 48 h; how it was run: as §1
[13] = test system: Candida albicans; experiment: Antifungal activity against Candida albicans ATCC MYA-575 after 47 hrs by broth microdilution method; settings: ATCC MYA-575, 47 h; how it was run: as §3
[14] = test system: Rhizopus arrhizus; experiment: Antifungal activity against Rhizopus oryzae NBRC 31005 after 24 hrs by broth microdilution method; settings: NBRC 31005, 24 h; how it was run: as §1
[15] = test system: Pichia kudriavzevii; experiment: Antifungal activity against Candida krusei clinical isolates after 48 hrs by broth microdilution method
How it was run: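 Japanese hospital Candida isolates were tested by CLSI M27-A2 broth microdilution in RPMI 1640–MOPS, pH 7.0, with inocula of 0.57–2.5 × 10^3 CFU/ml at 35°C for about 48 h. Inocula came from 24-h potato dextrose agar cultures. MIC was the lowest concentration with about 50% turbidity reduction versus growth control (complete inhibition for amphotericin B). Range, MIC50 and MIC90 were reported.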

[16] = test system: Saccharomyces cerevisiae; experiment: Antifungal activity against Saccharomyces cerevisiae ATCC 24657 after 48 hrs by broth microdilution method; settings: ATCC 24657, 48 h; how it was run: as §1
[17] = test system: Candida albicans; experiment: Antifungal activity against Candida albicans ATCC 10261 after 48 hrs by broth microdilution method; settings: ATCC 10261, 48 h; how it was run: as §1
[18] = test system: Nakaseomyces glabratus; experiment: Antifungal activity against Candida glabrata ATCC 90030 after 48 hrs by broth microdilution method; settings: ATCC 90030, 48 h; how it was run: as §1
[19] = test system: Aspergillus terreus; experiment: Antifungal activity against Aspergillus terreus NBRC 33026 after 48 hrs by broth microdilution method; settings: NBRC 33026, 48 h; how it was run: as §1
[20] = test system: Candida albicans; experiment: Antifungal activity against Candida albicans clinical isolates after 48 hrs by broth microdilution method; how it was run: as §2
[21] = test system: Candida albicans; experiment: Antifungal activity against Candida albicans TIMM 1623 after 48 hrs by broth microdilution method; settings: TIMM 1623, 48 h; how it was run: as §1
[22] = test system: Cryptococcus neoformans; experiment: Antifungal activity against Cryptococcus neoformans ATCC 90112 after 72 hrs by broth microdilution method; settings: ATCC 90112, 72 h; how it was run: as §4
[23] = test system: Cryptococcus neoformans; experiment: Antifungal activity against Cryptococcus neoformans clinical isolates after 72 hrs by broth microdilution method; how it was run: as §2

**Q.** For `OC(Cn1cncn1)(Cn1cncn1)c1ccc(F)cc1F` [FLUCONAZOLE], which MFC [1] is on record?
**A.** The MFC was over 64 µg/mL.

**Q.** What about the MIC [1] of the same compound?
**A.** Its MIC is over 64 µg/mL.

**Q.** And the MFC [2]?
**A.** The MFC was over 64 µg/mL.

**Q.** What about the MIC [2] of the same compound?
**A.** Its MIC is 4 µg/mL (≈ 13.1 µM).

**Q.** And the MIC50 [3]?
**A.** Its MIC50 is 4 µg/mL (≈ 13.1 µM).

**Q.** And the MIC90 [3]?
**A.** The MIC90 was 8 µg/mL (≈ 26.1 µM).

**Q.** And the MIC [4]?
**A.** Its MIC is over 64 µg/mL.

**Q.** And the MFC [5]?
**A.** The MFC was over 64 µg/mL.

**Q.** And the MIC [5]?
**A.** Its MIC is 0.125 µg/mL (≈ 0.408 µM).

**Q.** What about the MIC [6] of the same compound?
**A.** Its MIC is 64 µg/mL (≈ 209 µM).

**Q.** And the MFC [7]?
**A.** Its MFC is over 64 µg/mL.

**Q.** And the MIC [7]?
**A.** Its MIC is over 64 µg/mL.

**Q.** What about the MFC [8] of the same compound?
**A.** The MFC was over 64 µg/mL.

**Q.** What about the MIC [8] of the same compound?
**A.** The MIC was 2 µg/mL (≈ 6.53 µM).

**Q.** What about the MFC [9] of the same compound?
**A.** Its MFC is over 64 µg/mL.

**Q.** And the MIC [9]?
**A.** Its MIC is 1 µg/mL (≈ 3.27 µM).

**Q.** And the MFC [10]?
**A.** The MFC was over 64 µg/mL.

**Q.** What about the MIC [10] of the same compound?
**A.** The MIC was 1 µg/mL (≈ 3.27 µM).

**Q.** What about the MFC [11] of the same compound?
**A.** Its MFC is over 64 µg/mL.

**Q.** What about the MIC [11] of the same compound?
**A.** Its MIC is over 64 µg/mL.

**Q.** What about the MFC [12] of the same compound?
**A.** The MFC was over 64 µg/mL.

**Q.** What about the MIC [12] of the same compound?
**A.** The MIC was 4 µg/mL (≈ 13.1 µM).

**Q.** And the MIC [13]?
**A.** Its MIC is 16 µg/mL (≈ 52.2 µM).

**Q.** What about the MFC [14] of the same compound?
**A.** Its MFC is over 64 µg/mL.

**Q.** What about the MIC [14] of the same compound?
**A.** The MIC was over 64 µg/mL.

**Q.** What about the MIC50 [15] of the same compound?
**A.** Its MIC50 is 64 µg/mL (≈ 209 µM).

**Q.** What about the MIC90 [15] of the same compound?
**A.** The MIC90 was 64 µg/mL (≈ 209 µM).

**Q.** What about the MFC [16] of the same compound?
**A.** The MFC was over 64 µg/mL.

**Q.** And the MIC [16]?
**A.** The MIC was 8 µg/mL (≈ 26.1 µM).

**Q.** What about the MFC [17] of the same compound?
**A.** The MFC was over 64 µg/mL.

**Q.** And the MIC [17]?
**A.** The MIC was 0.125 µg/mL (≈ 0.408 µM).

**Q.** And the MFC [18]?
**A.** Its MFC is over 64 µg/mL.

**Q.** What about the MIC [18] of the same compound?
**A.** The MIC was 8 µg/mL (≈ 26.1 µM).

**Q.** And the MFC [19]?
**A.** Its MFC is over 64 µg/mL.

**Q.** What about the MIC [19] of the same compound?
**A.** Its MIC is over 64 µg/mL.

**Q.** And the MIC [20]?
**A.** The MIC was 0.125 µg/mL (≈ 0.408 µM).

**Q.** And the MIC50 [20]?
**A.** The MIC50 was 0.125 µg/mL (≈ 0.408 µM).

**Q.** What about the MIC90 [20] of the same compound?
**A.** The MIC90 was 0.25 µg/mL (≈ 0.816 µM).

**Q.** And the MFC [21]?
**A.** The MFC was over 64 µg/mL.

**Q.** What about the MIC [21] of the same compound?
**A.** The MIC was 0.125 µg/mL (≈ 0.408 µM).

**Q.** What about the MFC [22] of the same compound?
**A.** Its MFC is over 64 µg/mL.

**Q.** And the MIC [22]?
**A.** The MIC was 1 µg/mL (≈ 3.27 µM).

**Q.** What about the MIC50 [23] of the same compound?
**A.** The MIC50 was 2 µg/mL (≈ 6.53 µM).

**Q.** And the MIC90 [23]?
**A.** The MIC90 was 4 µg/mL (≈ 13.1 µM).
